Activity calls are given as the source filed them. No cut-off for these calls is given here.
Key:
[1] = molecular target: T1, Neuronal acetylcholine receptor subunit alpha-7 (Homo sapiens, UniProt P36544); assay: Agonist activity at alpha7-5HT3 chimera expressed in human SH-EP1 cells by FLIPR assay; assay type: functional, cell-based
Target sequence in this assay (P36544 23-502 limits assumed): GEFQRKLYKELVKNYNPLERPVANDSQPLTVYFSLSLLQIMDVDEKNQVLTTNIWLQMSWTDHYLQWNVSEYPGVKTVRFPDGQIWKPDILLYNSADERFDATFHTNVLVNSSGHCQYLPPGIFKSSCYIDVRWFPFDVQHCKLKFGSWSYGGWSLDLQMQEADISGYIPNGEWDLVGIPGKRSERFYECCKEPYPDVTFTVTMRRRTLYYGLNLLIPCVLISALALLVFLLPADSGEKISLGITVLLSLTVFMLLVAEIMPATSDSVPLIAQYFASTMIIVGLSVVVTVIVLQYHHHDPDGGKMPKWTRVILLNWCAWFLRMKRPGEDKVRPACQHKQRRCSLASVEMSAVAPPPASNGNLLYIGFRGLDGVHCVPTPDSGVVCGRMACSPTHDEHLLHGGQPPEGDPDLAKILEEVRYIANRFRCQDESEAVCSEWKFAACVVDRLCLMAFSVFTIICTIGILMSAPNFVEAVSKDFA

[2] = Apparent permeability from apical to basolateral side in dog MDCK cells; assay type: ADME, cell-based, Canis lupus familiaris
In short: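 MDCK monolayer permeability measured apical to basolateral, expressed as Papp (x10^-6 cm/s).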

[3] = Metabolic stability in rat liver microsomes assessed as hepatic extraction ratio after 30 mins; assay type: ADME, Microsome
In short: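 Rat liver microsome incubation; stability reported as fraction of compound remaining after 30 min relative to t0 concentration.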

[4] = Ratio of drug level in brain to plasma in mouse at 10 mg/kg after 5 mins; assay type: ADME, organism-based; design: dose 10 mg/kg
In short: (§1)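 Mouse brain uptake: brain and plasma concentrations after a 10 mg/kg dose, ratio taken at 5 and 60 min.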

[5] = Ratio of drug level in brain to plasma in mouse at 10 mg/kg after 60 min; assay type: ADME, organism-based; design: dose 10 mg/kg; in short: as §1
[6] = molecular target: Neuronal acetylcholine receptor subunit alpha-7 (Rattus norvegicus, UniProt Q05941); assay: Displacement of [3H]MLA from alpha-7 nACh receptor in rat brain; assay type: tissue-based
In short: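 Rat brain homogenate binding with [3H]MLA; individual Ki values, mean ± SEM reported when more than 3 measurements.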

[7] = molecular target: Muscarinic acetylcholine receptor M3 (Homo sapiens) (UniProt P20309); assay: Displacement of [3H]DAMP from human muscarinic M3 receptor expressed in CHO cells at 10 uM; assay type: cell-based
In short: (§2)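 Human muscarinic receptors in transfected CHO cells; radioligands [3H]pirenzepine (M1), [3H]AF-DX 384 (M2), [3H]DAMP (M3); percent block at 10 µM.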

[8] = Cmax in dog ECG model; assay type: ADME, organism-based, Canis lupus familiaris; conditions: in vivo
In short: (§3)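 Acute dog ECG cardiovascular safety study; no-observable-adverse-effect dose set, with Cmax measured at that dose.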

[9] = Oral bioavailability in Sprague-Dawley rat at 5 mg/kg; assay type: ADME, organism-based; conditions: in vivo
In short: (§4)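 Sprague-Dawley rats given a single 5.0 mg/kg oral dose; pharmacokinetic parameters derived from plasma.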

Rattus norvegicus [10] = assay: Reversal of amphetamine-induced auditory gating deficit in rat at 1 mg/kg, sc twice daily for 6 days; assay type: functional, organism-based; design: dose 1 mg/kg
In short: (§5)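 Rats dosed sc twice daily for 6 days with drug 1 mg/kg or 0.9% saline vehicle (n = 8). On day 7, amphetamine-induced gating deficit challenged with acute drug 1 mg/kg sc; brain and plasma exposures measured.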

Plasma [11] = assay: Drug level in rat plasma at 0.1 mg/kg, sc; assay type: ADME, organism-based; design: dose 0.1 mg/kg, route subcutaneous; conditions: in vivo
In short: (§6)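 Rats given amphetamine 1 mg/kg iv to disrupt gating, then test drug sc (0.01–1.0 mg/kg, n = 6-9). Gating is the conditioning/test EEG field potential ratio from paired tones at 0.5 Hz, monitored 30 min, expressed as % reversal. Brain and plasma levels taken about 37 min post-dose.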

[12] = Toxicity in dog ECG model assessed as drug level causing no observable adverse effects; assay type: organism-based, Canis lupus familiaris; conditions: in vivo, read-out: Activity; in short: as §3
Rattus norvegicus [13] = assay: Volume of distribution at steady state in Sprague-Dawley rat at 5 mg/kg, po; assay type: ADME, organism-based; design: dose 5 mg/kg, route oral; conditions: in vivo; in short: as §4
[14] = Clearance in Sprague-Dawley rat at 5 mg/kg, po; assay type: ADME, organism-based; design: dose 5 mg/kg, route oral; conditions: in vivo; in short: as §4
Brain [15] = assay: Drug level in rat brain at 0.1 mg/kg, sc; assay type: ADME, organism-based; design: dose 0.1 mg/kg, route subcutaneous; conditions: in vivo; in short: as §6
[16] = molecular target: T1, Neuronal acetylcholine receptor subunit alpha-7; assay: Displacement of [3H]MLA from alpha-7 nACh receptor in human IMR32 cells; assay type: cell-based, IMR-32
Target sequence in this assay (P36544 whole entry): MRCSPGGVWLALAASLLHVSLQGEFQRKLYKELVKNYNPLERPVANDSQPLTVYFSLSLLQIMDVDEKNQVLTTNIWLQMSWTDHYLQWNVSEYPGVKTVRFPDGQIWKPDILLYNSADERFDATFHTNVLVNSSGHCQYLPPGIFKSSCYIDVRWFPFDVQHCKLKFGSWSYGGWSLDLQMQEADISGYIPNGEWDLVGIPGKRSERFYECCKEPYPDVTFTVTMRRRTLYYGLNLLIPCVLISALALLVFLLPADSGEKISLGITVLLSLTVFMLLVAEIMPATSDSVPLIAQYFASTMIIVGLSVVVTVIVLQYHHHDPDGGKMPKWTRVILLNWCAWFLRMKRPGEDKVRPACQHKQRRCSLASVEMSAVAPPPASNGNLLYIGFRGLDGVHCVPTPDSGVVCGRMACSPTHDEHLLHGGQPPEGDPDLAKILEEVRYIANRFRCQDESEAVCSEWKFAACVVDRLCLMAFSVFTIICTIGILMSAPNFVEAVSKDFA

Plasma [17] = assay: Drug level in rat plasma at 0.01 mg/kg, sc; assay type: ADME, organism-based; design: dose 0.01 mg/kg, route subcutaneous; conditions: in vivo; in short: as §6
[18] = Drug level in rat brain at 1 mg/kg, sc twice daily for 6 days; assay type: ADME, organism-based; design: dose 1 mg/kg, route subcutaneous; conditions: read-out: Drug uptake; in short: as §5
[19] = molecular target: T2, 5-hydroxytryptamine receptor 3A (Rattus norvegicus, UniProt P35563); assay: Binding affinity to rat 5HT3 receptor
T2 sequence (P35563 whole entry): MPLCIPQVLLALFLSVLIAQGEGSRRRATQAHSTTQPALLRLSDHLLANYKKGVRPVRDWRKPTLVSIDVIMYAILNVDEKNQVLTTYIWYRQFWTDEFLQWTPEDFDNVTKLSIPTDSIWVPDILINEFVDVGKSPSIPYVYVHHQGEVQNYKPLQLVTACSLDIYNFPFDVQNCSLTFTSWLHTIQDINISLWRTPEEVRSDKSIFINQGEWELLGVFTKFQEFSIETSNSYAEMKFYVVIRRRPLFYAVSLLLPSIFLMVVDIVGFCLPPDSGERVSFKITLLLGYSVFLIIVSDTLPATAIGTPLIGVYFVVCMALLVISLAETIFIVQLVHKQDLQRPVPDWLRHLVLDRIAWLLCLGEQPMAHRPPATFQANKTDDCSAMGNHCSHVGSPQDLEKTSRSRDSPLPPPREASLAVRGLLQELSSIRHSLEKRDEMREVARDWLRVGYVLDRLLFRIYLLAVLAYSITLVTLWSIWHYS

Rattus norvegicus [20] = assay: Reversal of amphetamine-induced auditory gating deficit in sc dosed rat auditory sensory gating model; assay type: functional; in short: as §6
[21] = Drug level in rat plasma at 0.24 mg/kg, iv after 30 mins; assay type: ADME, organism-based; design: dose 0.24 mg/kg, route intravenous
Plasma [22] = assay: Drug level in rat plasma at 1 mg/kg, sc; assay type: ADME, organism-based; design: dose 1 mg/kg, route subcutaneous; conditions: in vivo; in short: as §6
[23] = Metabolic stability in human liver microsomes assessed as half life; assay type: ADME, Microsome
[24] = Drug level in rat plasma at 1 mg/kg, sc twice daily for 6 days; assay type: ADME, organism-based; design: dose 1 mg/kg, route subcutaneous; in short: as §5
[25] = molecular target: T3, Muscarinic acetylcholine receptor M2 (Homo sapiens) (UniProt P08172); assay: Displacement of [3H]AF-DX384 from human muscarinic M2 receptor expressed in CHO cells at 10 uM; assay type: cell-based; in short: as §2
T3 sequence (whole entry): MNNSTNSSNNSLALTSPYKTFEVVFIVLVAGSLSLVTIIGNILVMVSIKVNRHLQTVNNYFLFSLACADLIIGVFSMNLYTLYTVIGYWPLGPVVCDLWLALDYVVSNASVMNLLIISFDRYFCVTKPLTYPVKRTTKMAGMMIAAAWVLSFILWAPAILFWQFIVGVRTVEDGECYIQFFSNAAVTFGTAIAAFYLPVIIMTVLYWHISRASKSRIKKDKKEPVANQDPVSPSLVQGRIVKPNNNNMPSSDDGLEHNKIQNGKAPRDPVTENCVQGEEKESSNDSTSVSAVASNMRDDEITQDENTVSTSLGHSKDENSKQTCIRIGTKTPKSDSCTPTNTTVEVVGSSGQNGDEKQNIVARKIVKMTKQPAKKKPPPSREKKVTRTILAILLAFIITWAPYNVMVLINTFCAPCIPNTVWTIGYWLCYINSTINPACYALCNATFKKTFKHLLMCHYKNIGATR

hERG (KCNH2) = hERG (KCNH2) (Homo sapiens, UniProt Q12809); assay: Inhibition of human ERG expressed in HEK293 cells at 20 uM; assay type: cell-based; conditions: HEK293 cells that express hERG
In short: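 Patch-clamp on hERG current (IKr) in HEK cells; percent inhibition at 20 µM; aqueous solubility checked by HPLC in pH 7 buffer.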

[26] = molecular target: T4, Muscarinic acetylcholine receptor M1 (Homo sapiens) (UniProt P11229); assay: Displacement of [3H]pirenzepine from human muscarinic M1 receptor expressed in CHO cells at 10 uM; assay type: cell-based; in short: as §2
T4 sequence (whole entry): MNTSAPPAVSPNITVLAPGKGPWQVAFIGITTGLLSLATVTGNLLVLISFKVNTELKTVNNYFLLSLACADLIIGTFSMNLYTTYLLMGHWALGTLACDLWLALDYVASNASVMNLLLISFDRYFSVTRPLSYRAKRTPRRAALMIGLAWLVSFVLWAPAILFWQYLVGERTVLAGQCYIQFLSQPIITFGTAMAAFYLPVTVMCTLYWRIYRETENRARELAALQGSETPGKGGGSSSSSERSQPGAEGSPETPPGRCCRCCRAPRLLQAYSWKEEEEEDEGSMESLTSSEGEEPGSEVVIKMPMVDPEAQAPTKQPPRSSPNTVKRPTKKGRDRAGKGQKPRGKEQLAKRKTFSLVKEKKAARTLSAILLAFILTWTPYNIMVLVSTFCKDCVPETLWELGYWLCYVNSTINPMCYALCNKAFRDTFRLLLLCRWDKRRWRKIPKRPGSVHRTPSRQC

Brain [27] = assay: Drug level in rat brain at 0.01 mg/kg, sc; assay type: ADME, organism-based; design: dose 0.01 mg/kg, route subcutaneous; conditions: in vivo, read-out: Drug uptake; in short: as §6
Brain [28] = assay: Drug level in rat brain at 1 mg/kg, sc; assay type: ADME, organism-based; design: dose 1 mg/kg, route subcutaneous; conditions: in vivo, read-out: Drug uptake; in short: as §6
[29] = Half life in Sprague-Dawley rat at 5 mg/kg, po; assay type: ADME, organism-based; design: dose 5 mg/kg, route oral; conditions: in vivo; in short: as §4
[30] = molecular target: Neuronal acetylcholine receptor; alpha4/beta2 (Rattus norvegicus) (UniProt P09483+P12390); assay: Displacement of [3H][…] from alpha-4-beta-2 nACh receptor in rat brain at 1 uM; assay type: tissue-based
In short: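 Rat brain homogenate binding using [3H][…]; percent block at 1 µM.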

Plasma [31] = assay: Fraction unbound in human plasma at 0.100 ug/mL; assay type: ADME, cell-free
In short: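 Human plasma protein binding as fraction unbound, measured at drug concentration 0.100 µg/mL.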

Rattus norvegicus [32] = assay: Reversal of amphetamine-induced auditory gating deficit in iv dosed rat auditory sensory gating model; conditions: read-out: MED

Chain of Neuronal acetylcholine receptor subunit alpha-7 (Rattus norvegicus, UniProt Q05941) (Q05941 whole entry): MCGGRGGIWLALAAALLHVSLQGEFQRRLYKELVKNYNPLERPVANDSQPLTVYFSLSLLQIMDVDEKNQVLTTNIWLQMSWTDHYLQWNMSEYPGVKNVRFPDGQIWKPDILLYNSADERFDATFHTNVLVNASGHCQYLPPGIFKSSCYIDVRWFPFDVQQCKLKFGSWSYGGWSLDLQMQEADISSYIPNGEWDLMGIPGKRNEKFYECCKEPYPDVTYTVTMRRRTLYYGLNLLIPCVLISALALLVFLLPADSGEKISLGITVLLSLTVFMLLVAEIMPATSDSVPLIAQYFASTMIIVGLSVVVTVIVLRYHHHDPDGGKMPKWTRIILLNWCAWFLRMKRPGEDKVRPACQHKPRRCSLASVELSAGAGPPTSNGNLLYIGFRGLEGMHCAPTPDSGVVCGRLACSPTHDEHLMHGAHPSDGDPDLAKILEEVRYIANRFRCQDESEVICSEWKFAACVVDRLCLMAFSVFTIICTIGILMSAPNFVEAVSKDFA
Chain of Muscarinic acetylcholine receptor M3 (Homo sapiens) (P20309 whole entry, looked up): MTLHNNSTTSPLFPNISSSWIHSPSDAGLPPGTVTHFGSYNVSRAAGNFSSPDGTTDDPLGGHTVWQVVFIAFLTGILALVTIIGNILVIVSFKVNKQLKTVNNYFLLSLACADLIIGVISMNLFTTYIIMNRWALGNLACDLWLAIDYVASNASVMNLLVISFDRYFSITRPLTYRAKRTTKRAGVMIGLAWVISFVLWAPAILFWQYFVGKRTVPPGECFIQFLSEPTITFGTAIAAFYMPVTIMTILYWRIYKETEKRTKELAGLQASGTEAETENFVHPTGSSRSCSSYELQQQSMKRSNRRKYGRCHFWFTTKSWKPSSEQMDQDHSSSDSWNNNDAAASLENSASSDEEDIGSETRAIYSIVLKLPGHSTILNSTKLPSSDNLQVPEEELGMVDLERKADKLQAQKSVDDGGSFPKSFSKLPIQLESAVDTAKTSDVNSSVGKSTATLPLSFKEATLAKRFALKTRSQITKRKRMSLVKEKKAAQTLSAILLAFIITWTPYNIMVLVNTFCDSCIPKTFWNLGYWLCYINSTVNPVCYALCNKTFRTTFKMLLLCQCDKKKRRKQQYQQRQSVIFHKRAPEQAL
Chain of hERG (KCNH2) (Q12809 whole entry): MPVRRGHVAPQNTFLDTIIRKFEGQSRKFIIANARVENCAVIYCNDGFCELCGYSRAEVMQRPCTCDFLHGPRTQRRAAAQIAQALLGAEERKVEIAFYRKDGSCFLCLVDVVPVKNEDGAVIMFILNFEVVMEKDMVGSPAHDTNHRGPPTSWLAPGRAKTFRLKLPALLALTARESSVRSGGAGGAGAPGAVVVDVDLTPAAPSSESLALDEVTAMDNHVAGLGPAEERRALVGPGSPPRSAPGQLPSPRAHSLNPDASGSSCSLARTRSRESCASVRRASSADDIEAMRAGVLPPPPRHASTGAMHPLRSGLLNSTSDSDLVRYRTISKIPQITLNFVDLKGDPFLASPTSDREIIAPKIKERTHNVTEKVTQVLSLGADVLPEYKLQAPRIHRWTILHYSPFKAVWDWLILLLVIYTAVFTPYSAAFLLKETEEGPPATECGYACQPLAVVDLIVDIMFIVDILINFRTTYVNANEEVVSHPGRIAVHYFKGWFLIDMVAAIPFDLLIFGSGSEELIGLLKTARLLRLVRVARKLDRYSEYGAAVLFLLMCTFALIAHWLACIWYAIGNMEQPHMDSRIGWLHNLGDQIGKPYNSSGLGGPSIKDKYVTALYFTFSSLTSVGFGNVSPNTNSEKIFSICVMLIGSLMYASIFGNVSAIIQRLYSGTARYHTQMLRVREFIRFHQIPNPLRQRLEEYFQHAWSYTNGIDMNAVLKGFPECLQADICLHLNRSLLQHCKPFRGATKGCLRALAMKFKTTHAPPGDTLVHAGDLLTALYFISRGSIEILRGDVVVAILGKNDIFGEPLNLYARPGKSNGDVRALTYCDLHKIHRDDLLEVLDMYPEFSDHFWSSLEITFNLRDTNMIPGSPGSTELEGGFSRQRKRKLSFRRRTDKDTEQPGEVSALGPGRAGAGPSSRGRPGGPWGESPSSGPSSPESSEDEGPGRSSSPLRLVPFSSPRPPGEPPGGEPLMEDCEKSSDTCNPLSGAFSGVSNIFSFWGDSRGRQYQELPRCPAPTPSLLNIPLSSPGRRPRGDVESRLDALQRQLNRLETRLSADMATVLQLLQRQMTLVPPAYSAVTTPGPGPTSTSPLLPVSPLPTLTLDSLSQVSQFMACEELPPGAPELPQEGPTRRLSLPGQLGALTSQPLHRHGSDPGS

## O=C(N[C@@H]1C[C@H]2CCN(C2)C1)c1ccc2occc2c1
[1]
  EC50: 81 nM
[2]
  Papp A→B: 3.8 ×10⁻⁶ cm/s
[3]
  hepatic extraction ratio at 0.5 h: < 0.27
[4]
  Kp at 5 min: 0.27
[5]
  Kp at 1 h: 1.15
[6]
  Ki: 6.2 nM

## O=C(N[C@@H]1C[C@H]2CCN(C2)C1)c1cc2ccoc2cn1
[7]
  Activity: 15%
[1]
  EC50: 46 nM
[8]
  Cmax: 22000 nM
[9]
  bioavailability: 40%
Rattus norvegicus [10]
  Activity: Active
Plasma [11]
  concentration: 60 nM
[12]
  NOAEL: 40 mg/kg
[2]
  Papp A→B: 21 ×10⁻⁶ cm/s
Rattus norvegicus [13]
  Vdss: 2.4 L/kg
[14]
  CL/F: 72 mL/min/kg
[4]
  Kp at 5 min: 1.52
Brain [15]
  concentration: 47 nM
[16]
  Ki: 9 nM
Plasma [17]
  concentration: 12 nM
[18]
  concentration at 144 h: 350 nM
[19]
  Ki: 350 nM
Rattus norvegicus [20]
  Activity: Dose-dependent effect
Rattus norvegicus [20]; read-out: MED
  minimal effective dose: 0.1 mg/kg
[5]
  Kp at 1 h: 1.88
[21]
  concentration at 0.5 h: 130 nM
Plasma [22]
  concentration: 1100 nM
[23]
  half-life: > 120 min
[24]
  concentration at 144 h: 490 nM
[25]
  Activity: 25%
hERG (KCNH2)
  inhibition at 20 µM: 25%
[26]
  Activity: 16%
Brain [27]
  concentration: 5.3 nM
[6]
  Ki: 2.9 nM
Brain [28]
  concentration: 1200 nM
[29]
  half-life: 48 min
[30]
  Activity: < 1%

## O=C(N[C@H]1CN2CCC1CC2)c1cc2ccoc2cn1 [PHA-543613]
[7]
  Activity: 33%
[8]
  Cmax: 3800 nM
[2]
  Papp A→B: 34 ×10⁻⁶ cm/s
Plasma [31]
  fraction unbound: 0.83
Rattus norvegicus [32]
  minimal effective dose: 0.24 mg/kg
Rattus norvegicus [13]
  Vdss: 1.8 L/kg
[14]
  CL/F: 33 mL/min/kg
[4]
  Kp at 5 min: 1.5
[19]
  Ki: 630 nM
[5]
  Kp at 1 h: 1.5
[23]
  half-life: > 120 min
[25]
  Activity: 23%
[26]
  Activity: 16%
[6]
  Ki: 9 nM
[29]
  half-life: 36 min
[30]
  Activity: 13%

## O=C(N[C@@H]1C[C@H]2CCN(C2)C1)c1ccc2c(c1)OCCO2
[1]
  EC50: 430 nM
[3]
  hepatic extraction ratio at 0.5 h: 0.74
[6]
  Ki: 29 nM

## O=C(N[C@@H]1C[C@H]2CCN(C2)C1)c1ccc2ncsc2c1
[1]
  EC50: 182 nM
[2]
  Papp A→B: 0.2 ×10⁻⁶ cm/s
[3]
  hepatic extraction ratio at 0.5 h: < 0.27
[4]
  Kp at 5 min: 0.02
[5]
  Kp at 1 h: 0.33
[6]
  Ki: 21 nM

From ChEMBL document CHEMBL1145564, “Discovery of N-[(3R,5R)-1-azabicyclo[3.2.1]oct-3-yl]furo[2,3-c]pyridine-5-carboxamide as an agonist of the alpha7 nicotinic acetylcholine receptor: in vitro and in vivo activity” (Bioorg Med Chem Lett, 2008)
